ChEMBL document CHEMBL1135962, “The first synthesis and antifungal activities of 9-methoxystrobilurin-type beta-substituted beta-methoxyacrylate” (2002)
Calls of active or inactive are those of the source. The rule behind the calls is not given here.

How the values were obtained:
Aspergillus fumigatus [1] = test: Compound was evaluated for antifungal activity against Aspergillus fumigatum R-1301 as diameter of inhibition zone at a concentration 0.1 ug/disk; assay type: functional
Summary of the method: (§1)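 Disk-diffusion assay against the fungal strain named in the line. Inhibition-zone diameter was measured after 48 h incubation and is the mean of two samples. Scoring codes used: not effective, slightly effective, incomplete inhibition.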

Aspergillus fumigatus [2] = test: Compound was evaluated for antifungal activity against Aspergillus fumigatum R-1301 as diameter of inhibition zone at a concentration 1 ug/disk; assay type: functional; summary of the method: as §1
Aspergillus fumigatus [3] = test: Compound was evaluated for antifungal activity against Aspergillus fumigatum R-1301 as diameter of inhibition zone at a concentration 10 ug/disk; assay type: functional; summary of the method: as §1
Candida albicans [4] = test: Compound was evaluated for antifungal activity against Candida albicans IFO 1594 as diameter of inhibition zone at a concentration 0.1 ug/disk; SE means slightly effective; assay type: functional, organism-based; summary of the method: as §1
Candida albicans [5] = test: Compound was evaluated for antifungal activity against Candida albicans IFO 1594 as diameter of inhibition zone at a concentration 1 ug/disk and showed incomplete inhibition; assay type: functional; summary of the method: as §1
Candida albicans [6] = test: Compound was evaluated for antifungal activity against Candida albicans IFO 1594 as diameter of inhibition zone at a concentration 10 ug/disk and showed incomplete inhibition; assay type: functional; summary of the method: as §1
Fusarium solani [7] = test: Compound was evaluated for antifungal activity against Fusarium solani R-2800 as diameter of inhibition zone at a concentration 0.1 ug/disk; NE means not effective; assay type: functional, organism-based; summary of the method: as §1
Fusarium solani [8] = test: Compound was evaluated for antifungal activity against Fusarium solani R-2800 as diameter of inhibition zone at a concentration 1 ug/disk; NE means not effective; assay type: functional, organism-based; summary of the method: as §1
Fusarium solani [9] = test: Compound was evaluated for antifungal activity against Fusarium solani R-2800 as diameter of inhibition zone at a concentration 10 ug/disk; NE means not effective; assay type: functional, organism-based; summary of the method: as §1
Penicillium citrinum [10] = test: Compound was evaluated for antifungal activity against penicillium ctrinum R-3703 as diameter of inhibition zone at a concentration 10 ug/disk; assay type: functional; summary of the method: as §1
Penicillium citrinum [11] = test: Compound was evaluated for antifungal activity against penicillium ctrinum R-3703 as diameter of inhibition zone at a concentration 0.1 ug/disk and showed incomplete inhibition; assay type: functional; summary of the method: as §1
Penicillium citrinum [12] = test: Compound was evaluated for antifungal activity against penicillium ctrinum R-3703 as diameter of inhibition zone at a concentration 1 ug/disk and showed incomplete inhibition; assay type: functional; summary of the method: as §1
Saccharomyces cerevisiae [13] = test: Compound was evaluated for antifungal activity against Saccharomyces cerevisiae IAM 4861 as diameter of inhibition zone at a concentration 10 ug/disk and showed incomplete inhibition; assay type: functional; summary of the method: as §1
Saccharomyces cerevisiae [14] = test: Compound was evaluated for antifungal activity against Saccharomyces cerevisiae IAM 4861 as diameter of inhibition zone at a concentration 0.1 ug/disk and showed incomplete inhibition; assay type: functional; summary of the method: as §1
Saccharomyces cerevisiae [15] = test: Compound was evaluated for antifungal activity against Saccharomyces cerevisiae IAM 4861 as diameter of inhibition zone at a concentration 1 ug/disk and showed incomplete inhibition; assay type: functional; summary of the method: as §1
Aspergillus fumigatus [16] = test: Compound was evaluated for antifungal activity against Aspergillus fumigatum R-1301 as diameter of inhibition zone at a concentration 0.1 ug/disk; NE means not effective; assay type: functional, organism-based; summary of the method: as §1
Candida albicans [17] = test: Compound was evaluated for antifungal activity against Candida albicans IFO 1594 as diameter of inhibition zone at a concentration 0.1 ug/disk; NE means not effective; assay type: functional, organism-based; summary of the method: as §1
Fusarium solani [18] = test: Compound was evaluated for antifungal activity against Fusarium solani R-2800 as diameter of inhibition zone at a concentration 1 ug/disk and showed incomplete inhibition; assay type: functional; summary of the method: as §1
Fusarium solani [19] = test: Compound was evaluated for antifungal activity against Fusarium solani R-2800 as diameter of inhibition zone at a concentration 10 ug/disk and showed incomplete inhibition; assay type: functional; summary of the method: as §1
Penicillium citrinum [20] = test: Compound was evaluated for antifungal activity against penicillium ctrinum R-3703 as diameter of inhibition zone at a concentration 0.1 ug/disk; NE means not effective; assay type: functional, organism-based; summary of the method: as §1
Penicillium citrinum [21] = test: Compound was evaluated for antifungal activity against penicillium ctrinum R-3703 as diameter of inhibition zone at a concentration 1 ug/disk; NE means not effective; assay type: functional, organism-based; summary of the method: as §1
Saccharomyces cerevisiae [22] = test: Compound was evaluated for antifungal activity against Saccharomyces cerevisiae IAM 4861 as diameter of inhibition zone at a concentration 0.1 ug/disk; NE means not effective; assay type: functional, organism-based; summary of the method: as §1
Penicillium citrinum [23] = test: Compound was evaluated for antifungal activity against penicillium ctrinum R-3703 as diameter of inhibition zone at a concentration 1 ug/disk; assay type: functional; summary of the method: as §1
Aspergillus fumigatus [24] = test: Compound was evaluated for antifungal activity against Aspergillus fumigatum R-1301 as diameter of inhibition zone at a concentration 1 ug/disk; NE means not effective; assay type: functional, organism-based; summary of the method: as §1
Candida albicans [25] = test: Compound was evaluated for antifungal activity against Candida albicans IFO 1594 as diameter of inhibition zone at a concentration 1 ug/disk; NE means not effective; assay type: functional, organism-based; summary of the method: as §1
Penicillium citrinum [26] = test: Compound was evaluated for antifungal activity against penicillium ctrinum R-3703 as diameter of inhibition zone at a concentration 1 ug/disk; SE means slightly effective; assay type: functional, organism-based; summary of the method: as §1
Saccharomyces cerevisiae [27] = test: Compound was evaluated for antifungal activity against Saccharomyces cerevisiae IAM 4861 as diameter of inhibition zone at a concentration 1 ug/disk; SE means slightly effective; assay type: functional, organism-based; summary of the method: as §1
Aspergillus fumigatus [28] = test: Compound was evaluated for antifungal activity against Aspergillus fumigatum R-1301 as diameter of inhibition zone at a concentration 10 ug/disk; NE means not effective; assay type: functional, organism-based; summary of the method: as §1
Candida albicans [29] = test: Compound was evaluated for antifungal activity against Candida albicans IFO 1594 as diameter of inhibition zone at a concentration 10 ug/disk; NE means not effective; assay type: functional, organism-based; summary of the method: as §1
Penicillium citrinum [30] = test: Compound was evaluated for antifungal activity against penicillium ctrinum R-3703 as diameter of inhibition zone at a concentration 10 ug/disk; NE means not effective; assay type: functional, organism-based; summary of the method: as §1
Saccharomyces cerevisiae [31] = test: Compound was evaluated for antifungal activity against Saccharomyces cerevisiae IAM 4861 as diameter of inhibition zone at a concentration 10 ug/disk; NE means not effective; assay type: functional, organism-based; summary of the method: as §1
Saccharomyces cerevisiae [32] = test: Compound was evaluated for antifungal activity against Saccharomyces cerevisiae IAM 4861 as diameter of inhibition zone at a concentration 1 ug/disk; NE means not effective; assay type: functional, organism-based; summary of the method: as §1
Penicillium citrinum [33] = test: Compound was evaluated for antifungal activity against penicillium ctrinum R-3703 as diameter of inhibition zone at a concentration 0.1 ug/disk; SE means slightly effective; assay type: functional, organism-based; summary of the method: as §1

| Compound | Inhibition zone (Aspergillus fumigatus [2]) | Inhibition zone (Aspergillus fumigatus [3]) | Inhibition zone (Candida albicans [5]) | Inhibition zone (Candida albicans [6]) | Inhibition zone (Fusarium solani [7]) | Inhibition zone (Fusarium solani [8]) | Inhibition zone (Fusarium solani [9]) | Inhibition zone (Penicillium citrinum [10]) | Inhibition zone (Saccharomyces cerevisiae [13]) | Inhibition zone (Saccharomyces cerevisiae [15]) | Inhibition zone (Aspergillus fumigatus [16]) | Inhibition zone (Candida albicans [17]) | Inhibition zone (Fusarium solani [18]) | Inhibition zone (Fusarium solani [19]) | Inhibition zone (Penicillium citrinum [20]) | Inhibition zone (Penicillium citrinum [21]) | Inhibition zone (Saccharomyces cerevisiae [22]) | Inhibition zone (Penicillium citrinum [23]) | Inhibition zone (Aspergillus fumigatus [24]) | Inhibition zone (Candida albicans [25]) | further results |
| --- | --- | --- | --- | --- | --- | --- | --- | --- | --- | --- | --- | --- | --- | --- | --- | --- | --- | --- | --- | --- | --- |
| CO\C=C(C(=O)OC)/C(C)=C(\C=C\c1ccccc1)OC [9-METHOXYSTROBILURIN A] | 28 mm | 38 mm | 32 mm | 42 mm | inactive | inactive | inactive | 33 mm | 44 mm | 39 mm | – | – | – | – | – | – | – | – | – | – | Inhibition zone (Aspergillus fumigatus [1]): 16 mm; Inhibition zone (Candida albicans [4]): Slightly Effective; Inhibition zone (Penicillium citrinum [11]): 19 mm; Inhibition zone (Penicillium citrinum [12]): 23 mm; Inhibition zone (Saccharomyces cerevisiae [14]): 13 mm |
| COC(=O)\C=C(OC)/C(C)=C(\C=C\c1ccc2ccccc2c1)OC | 10 mm | 16 mm | 8 mm | 14 mm | inactive | – | – | 13 mm | 21 mm | 15 mm | inactive | inactive | 19 mm | 27 mm | inactive | inactive | inactive | – | – | – | – |
| COC(=O)\C=C(OC)/C(C)=C(\C=C\c1ccccc1)OC | 17 mm | 36 mm | 27 mm | 32 mm | inactive | – | – | 42 mm | 46 mm | 30 mm | inactive | inactive | 22 mm | 30 mm | inactive | – | inactive | 17 mm | – | – | – |
| COC(=O)/C=C(/OC)[C@H](C)[C@H](/C=C/c1ccccc1)OC (racemic) | – | – | – | – | inactive | inactive | inactive | – | – | – | inactive | inactive | – | – | inactive | – | inactive | – | inactive | inactive | Inhibition zone (Penicillium citrinum [26]): Slightly effective; Inhibition zone (Saccharomyces cerevisiae [27]): Slightly effective |
| COC(=O)/C=C(/OC)[C@@H](C)[C@H](/C=C/c1ccccc1)OC (racemic) | – | – | – | – | inactive | inactive | inactive | – | – | – | inactive | inactive | – | – | inactive | inactive | inactive | – | inactive | inactive | Inhibition zone (Aspergillus fumigatus [28]): inactive; Inhibition zone (Candida albicans [29]): inactive; Inhibition zone (Penicillium citrinum [30]): inactive; Inhibition zone (Saccharomyces cerevisiae [31]): inactive; Inhibition zone (Saccharomyces cerevisiae [32]): inactive |
| COC(=O)\C=C(OC)/C(C)=C(\C=C\c1cccs1)OC | 20 mm | 29 mm | 16 mm | 32 mm | inactive | inactive | inactive | 40 mm | 49 mm | 31 mm | inactive | inactive | – | – | – | – | inactive | 21 mm | – | – | Inhibition zone (Penicillium citrinum [33]): Slightly effective |
